From ChEMBL document CHEMBL1140288, “First synthesis and evaluation of the inhibitory effects of aza analogues of TSAO on HIV-1 replication” (J Med Chem, 2005)

Tests used:
MT4 [1] = test: Concentration of compound required to inhibit HIV-2 (ROD) induced cytopathicity in MT-4 cell culture by 50%; format: functional, cell-based; conditions: Homo sapiens
Method in brief: (§1)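 MT-4 cells at 3 × 10⁵ per mL were infected with HIV-1(III_B) or HIV-2(ROD) at ∼100 CCID₅₀ per mL, then mixed 1:1 with compound dilutions. After 4 days, viability was read by the MTT method. EC₅₀ was taken as the concentration giving 50% protection against HIV-induced cytopathicity.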

CCRF-CEM [2] = test: Concentration of compound inhibiting Lys103-Asn mutant HIV-1(IIIB) induced cytopathicity in CEM cell culture by 50%; format: functional, cell-based; conditions: Homo sapiens
Method in brief: (§2)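 CEM cells at 4 × 10⁵ per mL infected at ~100 CCID₅₀ per mL of cell suspension, then mixed 1:1 with compound dilutions in microtiter wells. Giant cell formation was scored microscopically after 4 days. EC₅₀ is the concentration inhibiting virus-induced cytopathicity by 50%. Mutant HIV-1(IIIB) RT strains were selected as described previously.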

CCRF-CEM [3] = test: Concentration of compound inhibiting Tyr181- Cys mutant HIV-1(IIIB) induced cytopathicity in CEM cell culture by 50%; format: functional, cell-based; conditions: Homo sapiens; method in brief: as §2
CCRF-CEM [4] = test: Concentration of compound required to inhibit HIV-1(IIIB) induced cytopathicity in CEM cell culture by 50%; format: functional, cell-based; conditions: Homo sapiens
Method in brief: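 CEM cells at 4 × 10⁵ per mL were infected with HIV-1(III_B) at ∼100 CCID₅₀ per mL and mixed 1:1 with serial compound dilutions. Giant cell formation was scored microscopically after 4 days. EC₅₀ was taken as the concentration giving 50% inhibition of virus-induced cytopathicity.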

MT4 [5] = test: Concentration of compound required to inhibit HIV-1(IIIB) induced cytopathicity in MT-4 cell culture by 50%; format: functional, cell-based; conditions: Homo sapiens; method in brief: as §1
CCRF-CEM [6] = test: Concentration of compound required to inhibit HIV-2 (ROD) induced cytopathicity in CEM cell culture by 50%; format: functional, cell-based; conditions: Homo sapiens; method in brief: as §2
CCRF-CEM [7] = test: Concentration of compound inhibiting Glu138-Lys mutant HIV-1(IIIB) induced cytopathicity in CEM cell culture by 50%; format: functional, cell-based; conditions: Homo sapiens; method in brief: as §2
MT4 [8] = test: Concentration of compound required to reduce by 50% the number of viable cells in mock infected MT-4 cell cultures; format: functional; conditions: Homo sapiens
Method in brief: (§3)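 Mock-infected CEM cells (4 × 10⁵ per mL) or MT-4 cells (3 × 10⁵ per mL) were exposed to serial compound dilutions for 4 days. CC₅₀ was the concentration reducing the number of viable cells by 50%.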

[9] = Concentration of compound required to reduce by 50% the number of viable cells in mock infected CEM cell cultures; format: functional; conditions: Homo sapiens, CCRF-CEM; method in brief: as §3
[10] = tested on: Human immunodeficiency virus 1; test: Concentration of compound inhibiting Tyr181Cys mutant HIV-1(IIIB) induced cytopathicity in CEM cell culture by 50%; format: functional, organism-based; conditions: Human immunodeficiency virus 1, CCRF-CEM; method in brief: as §2

Row | Structure (SMILES) | EC50 (MT4 [1]) [µM] | EC50 (CCRF-CEM [2]) [µM] | EC50 (CCRF-CEM [3]) [µM] | EC50 (CCRF-CEM [4]) [µM] | EC50 (MT4 [5]) [µM] | EC50 (CCRF-CEM [6]) [µM] | EC50 (CCRF-CEM [7]) [µM] | CC50 (MT4 [8]) [µM] | CC50 [9] [µM] | EC50 [10] [µM]
1 | Cc1cn([C@@H]2O[C@H](CO[Si](C)(C)C(C)(C)C)[C@@]3(OS(=O)(=O)C=C3N)[C@H]2O[Si](C)(C)C(C)(C)C)c(=O)[nH]c1=O | > 20 | 0.4 | 3 | 0.06 | 0.06 | > 4 | 4.6 | 14 | 16 | –
2 | Cc1cn([C@@H]2O[C@H](CO[Si](C)(C)C(C)(C)C)[C@@]3(NS(=O)(=O)C=C3N)[C@H]2O[Si](C)(C)C(C)(C)C)c(=O)[nH]c1=O | > 100 | – | – | 0.33 | 0.53 | > 10 | – | 105 | 19.1 | > 10
3 | Cc1cn([C@@H]2O[C@H](CO[Si](C)(C)C(C)(C)C)[C@]3(C(N)=CS(=O)(=O)N3C)[C@H]2O[Si](C)(C)C(C)(C)C)c(=O)[nH]c1=O | > 20 | – | – | 3.5 | 1.6 | > 10 | – | 19 | 21.6 | > 10
4 | Cc1cn([C@@H]2O[C@H](CO[Si](C)(C)C(C)(C)C)[C@@]3(NS(=O)(=O)C=C3N)[C@H]2O[Si](C)(C)C(C)(C)C)c(=O)n(C(=O)OC(C)(C)C)c1=O | – | 5 | – | 0.43 | 0.13 | > 10 | – | 19 | 21.2 | –
5 | CCn1c(=O)c(C)cn([C@@H]2O[C@H](CO[Si](C)(C)C(C)(C)C)[C@@]3(NS(=O)(=O)C=C3N)[C@H]2O[Si](C)(C)C(C)(C)C)c1=O | – | > 2 | – | 0.31 | – | – | > 2 | – | 4.9 | > 2
6 | Cc1cn([C@@H]2O[C@H](CO[Si](C)(C)C(C)(C)C)[C@@]3(NS(=O)(=O)C=C3N)[C@H]2O[Si](C)(C)C(C)(C)C)c(=O)n(C)c1=O | – | 4 | – | 0.22 | – | – | > 10 | – | 5.8 | > 10
7 | Cc1cn([C@@H]2O[C@H](CO[Si](C)(C)C(C)(C)C)[C@]3(C(N)=CS(=O)(=O)N3C)[C@H]2O[Si](C)(C)C(C)(C)C)c(=O)n(C)c1=O | > 200 | – | – | 2.5 | 0.66 | > 250 | – | > 200 | > 250 | > 250
8 | Cc1cn([C@@H]2O[C@H](CO[Si](C)(C)C(C)(C)C)[C@]3(C(N)=CS(=O)(=O)N3C)[C@H]2O[Si](C)(C)C(C)(C)C)c(=O)n(C(=O)OC(C)(C)C)c1=O | > 20 | – | – | 3.5 | 1.8 | > 10 | – | 20 | 20.6 | > 10
